We go through two molecules from ChEMBL document CHEMBL4610112, “Novel Pyrrolopyridone Bromodomain and Extra-Terminal Motif (BET) Inhibitors Effective in Endocrine-Resistant ER+ Breast Cancer with Acquired Resistance to Fulvestrant and Palbociclib” (J Med Chem, 2020).

Data set [1] is described as follows: Volume of distribution at steady state in CD1 mouse at 5 mg/kg, iv by LC-MS/MS analysis. The format is ADME, organism-based. Particulars: in vivo. In outline:
(§1)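 HCl salt dosed to CD1 mice in 30% PEG400/70% (10% HP-β-CD in water) (v/v), at 1 mg/mL for iv (5 mg/kg) or 3 mg/mL for oral gavage (30 mg/kg). Blood sampled at 0, 0.0833 (iv only), 0.25, 0.5, 1, 2, 4, 8 and 24 h, n = 3 per time point. Plasma levels measured by LC/MS/MS.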

For the next data set, the target named is CYP3A4 (Homo sapiens, UniProt P08684). In words: Inhibition of human CYP3A4 at 10 uM. The format is ADME.
Data set [2] can be described thus: Half life in human hepatocytes. The class given is ADME, cell-based, Hepatocyte.
In another data set the target is CYP2C19 (Homo sapiens, UniProt P33261). In words: Inhibition of human CYP2C19 at 10 uM. The class given is ADME.
Data set [3] can be described thus: Induction of thrombocytopenia in Sprague-Dawley rat assessed as platelet count […] at 25 mg/kg, po administered via gavage daily for 10 days (reference value: […]). The format is organism-based. Conditions: in vivo, 240 h.
Data set [4] is described as follows: Half life in CD1 mouse at 5 mg/kg, iv by LC-MS/MS analysis. Conditions: in vivo. The format is ADME, organism-based. In outline:
(§2)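 HCl salt dosed to CD1 mice iv (1 mg/mL) or by oral gavage (3 mg/mL) in 30% PEG400/70% (10% HP-β-CD in water) (v/v). Blood sampled at 0, 0.0833 (iv only), 0.25, 0.5, 1, 2, 4, 8 and 24 h, n = 3 per time point. Plasma levels measured by LC/MS/MS.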

A short description of data set [5]: Protein binding in plasma (unknown origin). The class given is ADME, cell-free. Particulars: human. In outline:
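Protein binding reported as percent bound, ketoconazole as reference compound. Run by a contract lab.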

The target of the next data set is CYP2C8 (Homo sapiens, UniProt P10632). Description: Inhibition of human CYP2C8 at 10 uM. The format is ADME.
Data set [6] can be described thus: AUC in CD1 mouse at 30 mg/kg, po by LC-MS/MS analysis. The class given is ADME, organism-based. Particulars: in vivo. In outline: as §2
Data set [7] is described as follows: Clearance in CD1 mouse at 5 mg/kg, iv by LC-MS/MS analysis. The format is ADME, organism-based. Particulars: in vivo. In outline: as §2
A short description of data set [8]: Toxicity in human MCF7:TAM1 cells xenografted ovariectomized athymic Nude-Foxn1 mouse assessed as effect on body weight at 50 mg/kg/day, po administered via gavage for 4 weeks. The class given is organism-based. Conditions: in vivo, 672 h. In outline:
(§3)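 MCF-7:TAM1 tumors established in 4–6-week-old female ovariectomized athymic nude mice (nude/Foxn1) given tamoxifen 1.5 mg/mouse daily. […] Body weight tracked against pretreatment, with overt toxicity signs observed. Vehicle and tamoxifen (1.5 mg/mouse/day po) groups as comparators.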
A general note: Xenograft models place foreign cells or tissue in a host animal.

The subject of the next data set is MCF7:TAM1. In words: Antitumor activity against human MCF7:TAM1 cells xenografted in ovariectomized athymic Nude-Foxn1 mouse assessed as tumor growth inhibition at 30 mg/kg/day, po administered via gavage for 4 weeks relative to control. The format is functional. Conditions: 672 h, read-out: TGI. In outline:
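MCF-7:Tam1 tumours established in 4–6 week old female ovariectomized athymic nude mice given daily tamoxifen 1.5 mg/mouse. […] Fulvestrant 1 (mg/mouse)/week sc. Tumour volume measured weekly by calipers as length × width² × π/6.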

A short description of data set [9]: Toxicity in human MCF7:TAM1 cells xenografted ovariectomized athymic Nude-Foxn1 mouse assessed as adverse sign t at 50 mg/kg/day, po administered via gavage for 4 weeks. Conditions: in vivo, 672 h. The format is organism-based. In outline:
as §3

Data set [10] in a line: Kinetic solubility of the compound in pH 7.4 PBS buffer. Particulars: read-out: Kinetic_solubility. The format is physicochemical. In outline: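 Kinetic solubility in PBS at pH 7.4, progesterone as reference compound. Run by a contract lab.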
Data set [11] is described as follows: Intrinsic clearance in human hepatocytes assessed per million cells. The format is ADME, cell-based, Hepatocyte. Particulars: read-out: CLH.
Data set [12] can be described thus: Half life in CD1 mouse at 30 mg/kg, po by LC-MS/MS analysis. The format is ADME, organism-based. Particulars: in vivo. In outline: as §2
A short description of data set [13]: Tmax in CD1 mouse at 30 mg/kg, po by LC-MS/MS analysis. The class given is ADME, organism-based. Conditions: in vivo. In outline:
as §1

A further data set addresses CYP2C9 (Homo sapiens, UniProt P11712). Description: Inhibition of human CYP2C9 at 10 uM. The class given is ADME.
Data set [14] in a line: Cmax in CD1 mouse at 30 mg/kg, po by LC-MS/MS analysis. The format is ADME, organism-based. Further details: dose 30 mg/kg, route oral. Conditions: in vivo. In outline: as §2
A further data set has as its target CYP2D6 (Homo sapiens, UniProt P10635). In words: Inhibition of human CYP2D6 at 10 uM. The format is ADME.
Data set [15] can be described thus: Oral bioavailability in CD1 mouse at 30 mg/kg by LC-MS/MS analysis. Particulars: in vivo. The format is ADME, organism-based. In outline: as §1
Another data set deals with CYP2A6 (Homo sapiens, UniProt P11509). Description: Inhibition of human CYP2A6 at 10 uM. The format is ADME.
Another data set addresses CYP1A2 (Homo sapiens, UniProt P05177). Description: Inhibition of human CYP1A2 at 10 uM. The class given is ADME.
Data set [16] is described as follows: AUC in CD1 mouse at 5 mg/kg, iv by LC-MS/MS analysis. The class given is ADME, organism-based. Particulars: in vivo. In outline: as §2
Data set [17] concerns the target Voltage-gated inwardly rectifying potassium channel KCNH2 (Homo sapiens, UniProt Q12809). Description: Inhibition of human ERG stably expressed in HEK293 cells. The class given is cell-based. In outline:
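hERG inhibition measured in HEK293 cells stably transfected with the hERG gene, IC50 determined, dofetilide as positive control. Run by a contract lab.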

A short description of data set [18]: Induction of thrombocytopenia in rat assessed as platelet count […] at 3 mg/kg, po administered daily for 10 days (reference value: […]). The class given is organism-based. Conditions: in vivo, 240 h.

Structures are written as SMILES.

CYP3A4, sequence (P08684 whole entry): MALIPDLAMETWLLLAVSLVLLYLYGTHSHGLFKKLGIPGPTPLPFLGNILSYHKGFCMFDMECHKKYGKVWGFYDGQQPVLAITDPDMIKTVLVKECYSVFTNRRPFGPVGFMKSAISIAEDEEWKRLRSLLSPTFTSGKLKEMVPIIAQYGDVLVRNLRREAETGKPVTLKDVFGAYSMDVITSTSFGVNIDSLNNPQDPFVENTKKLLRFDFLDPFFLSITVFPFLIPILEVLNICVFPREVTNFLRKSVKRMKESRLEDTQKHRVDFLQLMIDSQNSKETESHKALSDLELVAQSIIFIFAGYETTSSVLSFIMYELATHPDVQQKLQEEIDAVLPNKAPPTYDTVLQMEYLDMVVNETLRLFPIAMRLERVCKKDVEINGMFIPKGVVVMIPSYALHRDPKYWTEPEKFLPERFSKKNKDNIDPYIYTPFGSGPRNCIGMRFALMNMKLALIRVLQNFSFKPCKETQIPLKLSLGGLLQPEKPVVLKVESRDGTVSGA
CYP2C8, sequence (P10632 whole entry): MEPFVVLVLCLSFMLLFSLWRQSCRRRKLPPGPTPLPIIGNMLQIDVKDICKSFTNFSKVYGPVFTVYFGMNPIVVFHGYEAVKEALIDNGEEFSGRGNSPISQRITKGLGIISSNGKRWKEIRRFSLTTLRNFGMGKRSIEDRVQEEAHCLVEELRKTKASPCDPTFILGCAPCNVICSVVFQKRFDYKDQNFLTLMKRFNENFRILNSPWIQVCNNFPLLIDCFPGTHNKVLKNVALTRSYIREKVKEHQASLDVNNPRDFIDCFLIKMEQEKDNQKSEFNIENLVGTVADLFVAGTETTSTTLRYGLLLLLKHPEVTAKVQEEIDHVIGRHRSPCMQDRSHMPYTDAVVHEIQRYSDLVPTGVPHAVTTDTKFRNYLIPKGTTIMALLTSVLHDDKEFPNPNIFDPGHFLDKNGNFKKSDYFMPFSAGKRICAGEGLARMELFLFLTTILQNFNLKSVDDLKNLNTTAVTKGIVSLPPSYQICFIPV
CYP2C9, sequence (P11712 whole entry): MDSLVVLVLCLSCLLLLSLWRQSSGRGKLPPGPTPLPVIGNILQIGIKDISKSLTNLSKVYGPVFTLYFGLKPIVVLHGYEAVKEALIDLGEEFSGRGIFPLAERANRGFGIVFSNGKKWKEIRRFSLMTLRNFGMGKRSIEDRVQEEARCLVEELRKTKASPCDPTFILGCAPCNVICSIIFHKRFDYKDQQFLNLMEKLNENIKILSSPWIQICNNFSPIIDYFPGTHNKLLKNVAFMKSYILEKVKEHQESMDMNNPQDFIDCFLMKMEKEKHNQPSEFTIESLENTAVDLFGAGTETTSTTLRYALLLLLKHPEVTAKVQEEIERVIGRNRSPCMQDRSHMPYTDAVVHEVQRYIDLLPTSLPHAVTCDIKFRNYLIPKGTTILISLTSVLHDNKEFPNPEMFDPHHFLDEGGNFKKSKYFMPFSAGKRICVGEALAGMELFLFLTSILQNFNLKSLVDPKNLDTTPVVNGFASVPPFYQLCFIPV
CYP1A2, sequence (P05177 whole entry): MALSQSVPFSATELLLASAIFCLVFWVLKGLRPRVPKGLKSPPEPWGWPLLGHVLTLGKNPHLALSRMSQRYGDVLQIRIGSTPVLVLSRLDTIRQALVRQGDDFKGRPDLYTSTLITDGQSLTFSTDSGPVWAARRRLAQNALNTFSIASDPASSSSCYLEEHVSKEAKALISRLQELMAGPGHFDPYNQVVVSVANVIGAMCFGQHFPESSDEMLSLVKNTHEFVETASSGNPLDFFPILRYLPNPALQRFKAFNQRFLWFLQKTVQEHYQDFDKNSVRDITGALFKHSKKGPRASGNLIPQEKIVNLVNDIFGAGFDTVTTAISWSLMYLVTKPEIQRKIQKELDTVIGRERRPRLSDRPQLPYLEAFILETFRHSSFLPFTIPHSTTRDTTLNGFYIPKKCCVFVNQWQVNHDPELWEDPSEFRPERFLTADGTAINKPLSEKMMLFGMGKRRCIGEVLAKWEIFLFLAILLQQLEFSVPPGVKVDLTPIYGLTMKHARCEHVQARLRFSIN
CYP2C19, sequence (P33261 whole entry): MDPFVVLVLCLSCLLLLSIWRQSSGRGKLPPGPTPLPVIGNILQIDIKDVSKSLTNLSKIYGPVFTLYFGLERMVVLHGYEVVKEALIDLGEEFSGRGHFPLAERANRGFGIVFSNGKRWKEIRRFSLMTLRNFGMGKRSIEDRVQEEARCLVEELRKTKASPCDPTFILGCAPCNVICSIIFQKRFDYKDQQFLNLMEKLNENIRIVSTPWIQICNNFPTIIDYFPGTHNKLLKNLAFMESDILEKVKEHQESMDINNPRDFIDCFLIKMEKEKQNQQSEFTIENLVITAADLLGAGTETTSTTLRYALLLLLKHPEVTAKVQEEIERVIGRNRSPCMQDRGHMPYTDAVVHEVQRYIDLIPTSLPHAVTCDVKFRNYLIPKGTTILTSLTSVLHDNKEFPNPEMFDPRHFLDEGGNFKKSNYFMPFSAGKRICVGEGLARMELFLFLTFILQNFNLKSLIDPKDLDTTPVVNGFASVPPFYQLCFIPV
CYP2A6, sequence (P11509 whole entry): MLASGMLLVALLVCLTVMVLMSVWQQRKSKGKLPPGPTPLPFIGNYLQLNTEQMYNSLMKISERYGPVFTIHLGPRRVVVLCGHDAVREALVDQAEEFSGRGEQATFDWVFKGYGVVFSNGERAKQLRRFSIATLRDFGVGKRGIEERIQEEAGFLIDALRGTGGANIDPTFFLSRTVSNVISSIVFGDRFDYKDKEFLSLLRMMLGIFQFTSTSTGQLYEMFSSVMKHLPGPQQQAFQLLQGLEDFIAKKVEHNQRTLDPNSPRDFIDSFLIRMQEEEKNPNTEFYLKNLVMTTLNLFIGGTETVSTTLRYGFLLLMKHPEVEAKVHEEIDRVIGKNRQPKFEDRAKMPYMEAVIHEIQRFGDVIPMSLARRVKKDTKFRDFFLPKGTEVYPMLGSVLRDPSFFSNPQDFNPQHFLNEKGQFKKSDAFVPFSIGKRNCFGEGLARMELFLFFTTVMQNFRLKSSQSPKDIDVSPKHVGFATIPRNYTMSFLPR
Voltage-gated inwardly rectifying potassium channel KCNH2, sequence (Q12809 whole entry): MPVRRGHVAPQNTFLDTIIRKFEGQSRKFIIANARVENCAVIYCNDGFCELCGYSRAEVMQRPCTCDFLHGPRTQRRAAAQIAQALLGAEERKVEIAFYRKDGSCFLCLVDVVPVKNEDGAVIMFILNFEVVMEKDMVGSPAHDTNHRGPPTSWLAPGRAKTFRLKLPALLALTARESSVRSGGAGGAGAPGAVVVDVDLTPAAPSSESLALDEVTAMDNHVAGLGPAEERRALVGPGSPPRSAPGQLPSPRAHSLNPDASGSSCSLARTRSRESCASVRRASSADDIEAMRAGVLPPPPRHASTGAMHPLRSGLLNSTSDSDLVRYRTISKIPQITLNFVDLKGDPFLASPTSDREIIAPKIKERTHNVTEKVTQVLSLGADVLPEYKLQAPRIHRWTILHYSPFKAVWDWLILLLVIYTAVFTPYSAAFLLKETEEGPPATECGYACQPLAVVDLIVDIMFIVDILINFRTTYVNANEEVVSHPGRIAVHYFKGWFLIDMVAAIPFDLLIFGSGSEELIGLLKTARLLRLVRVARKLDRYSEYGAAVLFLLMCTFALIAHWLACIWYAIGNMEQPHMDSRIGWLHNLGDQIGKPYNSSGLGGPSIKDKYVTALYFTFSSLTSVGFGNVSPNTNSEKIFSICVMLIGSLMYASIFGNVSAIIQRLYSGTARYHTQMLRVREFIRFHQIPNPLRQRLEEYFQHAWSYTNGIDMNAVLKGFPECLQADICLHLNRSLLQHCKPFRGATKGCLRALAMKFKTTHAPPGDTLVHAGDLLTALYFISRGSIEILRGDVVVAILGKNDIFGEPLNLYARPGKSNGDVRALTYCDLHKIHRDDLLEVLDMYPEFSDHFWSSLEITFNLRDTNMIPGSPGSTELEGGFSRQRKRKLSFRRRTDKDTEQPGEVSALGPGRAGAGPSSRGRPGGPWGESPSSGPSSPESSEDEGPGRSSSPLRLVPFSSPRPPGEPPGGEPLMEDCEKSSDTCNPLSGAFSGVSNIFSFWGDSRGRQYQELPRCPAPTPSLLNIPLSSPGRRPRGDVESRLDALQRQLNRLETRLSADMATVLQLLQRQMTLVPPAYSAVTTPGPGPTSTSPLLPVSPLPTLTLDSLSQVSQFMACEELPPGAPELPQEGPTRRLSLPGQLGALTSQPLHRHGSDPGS
CYP2D6, sequence (P10635 whole entry): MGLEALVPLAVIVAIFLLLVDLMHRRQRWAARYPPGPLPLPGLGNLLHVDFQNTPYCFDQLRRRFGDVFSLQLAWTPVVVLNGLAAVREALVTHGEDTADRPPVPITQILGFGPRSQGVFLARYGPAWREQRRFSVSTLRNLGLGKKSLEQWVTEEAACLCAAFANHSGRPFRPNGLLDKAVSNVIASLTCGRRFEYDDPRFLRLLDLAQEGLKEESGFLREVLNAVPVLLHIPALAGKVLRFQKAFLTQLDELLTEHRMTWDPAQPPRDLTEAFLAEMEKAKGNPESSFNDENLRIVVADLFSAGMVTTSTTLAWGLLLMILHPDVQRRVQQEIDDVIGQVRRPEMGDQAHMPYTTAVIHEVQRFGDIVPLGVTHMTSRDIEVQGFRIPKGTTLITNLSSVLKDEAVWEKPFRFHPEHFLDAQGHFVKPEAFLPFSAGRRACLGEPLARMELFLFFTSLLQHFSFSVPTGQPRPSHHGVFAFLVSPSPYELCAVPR

In turn, `CCS(=O)(=O)Nc1cc(-c2cn(C)c3c(=O)[nH]ccc23)cc2c1ccn2C(C)(c1ccccn1)c1ccccn1.Cl` displayed a distribution volume (Vdss) in data set [1] of 1.49 L/kg. Also, the inhibition at 10 µM against CYP3A4 was 50.6%; at CYP2C19, 31.8%; on CYP2C8, 84.2%; against CYP2C9, 30.7%; on CYP2D6, 14.5%; at CYP2A6, 7.47%. The molecule also came in with an inhibition at 10 µM on CYP1A2 of 2.29%. The t1/2 in data set [2] amounted to 3.37 h; in [4], 1.95 h; in data set [12], 2.9 h. In addition, in [3], the platelet count is 1050 10^3/µL. Further, in [5], the PPB was 97.98%. Further, the AUC amounted to 9.598 µg·h/mL in [6] and 3.208 µg·h/mL in data set [16]. In addition, the clearance in [7] turned out to be 1.53 L/h/kg. For the same molecule, the Activity entry in [8] and in data set [9] was “Non-Toxic” throughout. For the same molecule, the inhibition in vivo at 30 mg/kg/day with MCF7:TAM1 amounted to 106%. The solubility kinetic in data set [10] was 73.4 µM. Further, the hepatocyte CLint in data set [11] turned out to be 6.86 µL/min/1e6 cells. The Tmax in [13] stood at 0.25 h. In data set [14], the Cmax was 3.09 µg/mL. The F in data set [15] is 49%. In [17], this molecule had an IC50 of 29.3 µM.
`CCS(=O)(=O)Nc1ccc(Oc2ccc(F)cc2F)c(-c2cn(C)c(=O)c3[nH]ccc23)c1` [MIVEBRESIB]: the platelet count in data set [18] was 173 10^3/µL.

What is called Vdss is the apparent volume that relates the amount in the body to the concentration in plasma or blood. Read a high Vdss as extensive tissue distribution. For orientation: inhibition means how much of the control response was suppressed. A high value points to a strong effect. The term AUC denotes concentration integrated over time. Higher therefore signals more exposure. One may read the clearance as the volume of plasma or blood freed of the substance per unit of time. A word on the Tmax: it is the time from dosing to the highest level. The Cmax is the peak of the concentration-time curve. The term IC50 denotes the midpoint of a concentration-inhibition curve. Read a low IC50 as greater potency.
